Published values pooled from the literature.
Lines come from different studies, so protocols differ.

| SMILES | target or system | assay | system | conditions | endpoint | value |
| --- | --- | --- | --- | --- | --- | --- |
| COC[C@@H](NC(C)=O)C(=O)NCc1ccc(OCc2ccccc2)cc1 | – | MES seizures | rat | oral | ED50 | < 10 mg/kg |
| CC1=NN(CNc2ccc(O)cc2)C(=O)C1=NNn1c(-c2ccccc2)nc2ccccc2c1=O | Vibrio cholerae | microbial growth, broth dilution | – | 24 h | MIC | 107 µM |
| CN1C(=O)CC(=O)N(c2ccccc2)c2cc(Cl)ccc21 | – | MES seizures | rat | intraperitoneal | ED50 | 36.3 mg/kg |
| CC(C=CC(O)=C1C(=O)CNC1=O)=CC(C)C1OC2(C)OC(C(O)C=C2C)C1C (stereo not shown) | Bacillus anthracis | microbial growth | 34F2 | – | MIC | 25 µM |
| CN[C@@H]1[C@H](O)[C@H](NC)[C@H]2O[C@@]3(O)C(=O)C[C@@H](C)O[C@H]3O[C@@H]2[C@H]1O | Bacillus anthracis | microbial growth | STERNE34F2 | – | MIC | 25 µg/mL |
| O=C(CCCCC1CCCCC1)NP(=O)(O)O | Bacillus anthracis | microbial growth | STERNE34F2 | – | MIC | > 200 µg/mL |
| CCOC(=O)Nc1ccc(NCc2ccc(F)cc2)cc1N | – | MES seizures | rat | intraperitoneal | ED50 | 4.01 mg/kg |
| CCCCCCCCCC#CCCCCC(=O)O | Leishmania infantum | parasite growth | – | promastigote | EC50 | 102 µM |
| O=C(O)c1cn(C2CC2)c2cc(N3CCNCC3)c(F)cc2c1=O | Bacillus anthracis | microbial growth | 34F2 | – | MIC | 0.781 µM |
| OC[C@H]1O[C@@H](n2cnc3c(NC4CCCC4)ncnc32)[C@H](O)[C@@H]1O | – | MES seizures | rat | oral | ED50 | > 10 mg/kg |
| CC1=NN(CNc2ccc(C(=O)O)cc2)C(=O)C1=NNn1c(-c2ccccc2)nc2ccccc2c1=O | Vibrio cholerae | microbial growth, broth dilution | – | 24 h | MIC | 50.5 µM |
| CCCCCCCCCCCC(=O)NP(=O)(O)O | Bacillus anthracis | microbial growth | STERNE34F2 | – | MIC | > 200 µg/mL |
| Cn1cnc2nc(NCc3ccc(Cl)c(Cl)c3)[nH]c(=O)c21 | Bifidobacterium | microbial growth, agar dilution | – | 48 h | MIC | > 32 µg/mL |
| CCCCCCCCCCCCCCCC(=O)CP(=O)(O)O | Bacillus anthracis | microbial growth | STERNE34F2 | – | MIC | 1.56 µg/mL |
| CC1=NN(CNc2ccccn2)C(=O)C1=NNn1c(-c2ccccc2)nc2ccccc2c1=O | Vibrio cholerae | microbial growth, broth dilution | – | 24 h | MIC | 55.2 µM |
| O=C(CCCCC1CCCCC1)CP(=O)(O)O | Bacillus anthracis | microbial growth | STERNE34F2 | – | MIC | 200 µg/mL |
| CC1=NN(CNC(=O)c2ccccc2)C(=O)C1=NNn1c(-c2ccccc2)nc2ccccc2c1=O | Vibrio cholerae | microbial growth, broth dilution | – | 24 h | MIC | 51.9 µM |
| CCCC(=O)CP(=O)(O)O | Bacillus anthracis | microbial growth | STERNE34F2 | – | MIC | 100 µg/mL |
| COc1ccc2cc1Oc1cc(ccc1OC)CCC(N[C@@H]1CCCc3ccccc31)CCCC2 (stereo partly shown) | Streptococcus pyogenes | microbial growth, broth dilution | ATCC700294 | – | MIC | > 100 µg/mL |
